Assay results taken from ChEMBL document CHEMBL1148106, “Potent cytotoxic lignans from Justicia procumbens and their effects on nitric oxide and tumor necrosis factor-alpha production in mouse macrophages” (J Nat Prod, 2002).
pIC50: −log10 of the molar value. ≈ marks a conversion by molar mass, not a printed value. Numbered stars: 1 amine (or outer) side, 2 acyl side, 3 side chain; on linkers, the order of the positions; unused ones are H or OH. Bridge positions count the residues as written; N and C are the ends. Square brackets hold non-standard residues; d marks the D form. Peptide text beside a SMILES is read from it. I, II: the chains in the order shown. Actinocin(1to9) = Cc1c2oc3c(C)ccc(C(=O)[*:2])c3nc-2c(C(=O)[*:1])c(N)c1=O; NMeV = CN[C@H](C(=O)O)C(C)C; Sar = CNCC(=O)O

Legend:
[1] = test system: RAW264.7; assay: Antiinflammatory activity in LPS-stimulated mouse RAW264.7 cells assessed as effect on NO production pretreated 1 hr before LPS challenge measured after 24 hrs; type: functional, cell-based
Method in brief: (§1)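 RAW 264.7 cells in DMEM with 10% FBS and antibiotics, 2 × 10⁵ cells/well, adhered overnight. Pretreated 1 h at 37 °C with drug or vehicle (final DMSO 0.5%), then stimulated with 1 µg/mL E. coli 0111:B4 LPS for 24 h. Medium nitrite measured by Griess reaction (sulfanilamide, HCl, naphthylethylenediamine, 10 min room temperature, A550) against a NaNO2 standard curve. Mean ± SEM, n = 3.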

[2] = test system: MCF7; assay: Cytotoxicity against human MCF7 cells by MTT assay; type: functional; conditions: read-out: ED50 (the source's name)
Method in brief: (§2)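 Cells grown in DMEM with 10% FBS plus antibiotics; assay medium supplemented with 10 mM HEPES pH 7.3, 37 °C CO2 incubator. (1-3) × 10³ cells/100 µL seeded, 6 h attachment, drug exposure 6 days. MTT added for 4 h at 37 °C, cells lysed in 10% SDS/0.01 M HCl, A550 read; cell death expressed as % MTT inhibition versus cell-only and medium-blank wells.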

[3] = Cytotoxicity against human MCF7-ras cells by MTT assay; type: functional; conditions: read-out: ED50 (the source's name); method in brief: as §2
[4] = test system: Ca-Ski; assay: Cytotoxicity against human CaSKi cells by MTT assay; type: functional; conditions: read-out: ED50 (the source's name)
Method in brief: (§3)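 Human lines from ATCC grown in DMEM with 10% FBS, 2 mM L-glutamine, penicillin and streptomycin, plus 10 mM HEPES pH 7.3 for the assay. (1-3) × 10³ cells/well, 6 h attachment, then drug exposure for 6 days at 37 °C. MTT added for 4 h, cells lysed in 10% SDS/0.01 M HCl, A550 read. Death calculated as percent MTT inhibition.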

[5] = Cytotoxicity against human Hep3B cells by MTT assay; type: functional, Hep 3B2; conditions: read-out: ED50 (the source's name); method in brief: as §3
[6] = test system: HepG2; assay: Cytotoxicity against human HepG2 cells by MTT assay; type: functional; conditions: read-out: ED50 (the source's name); method in brief: as §3
[7] = test system: RAW264.7; assay: Antiinflammatory activity in LPS-stimulated mouse RAW264.7 cells assessed as effect on NO production at 1 uM pretreated 1 hr before LPS challenge measured after 24 hrs; type: functional; method in brief: as §1
[8] = test system: RAW264.7; assay: Antiinflammatory activity in LPS-stimulated mouse RAW264.7 cells assessed as effect on TNFalpha formation at 0.1 uM pretreated 1 hr before LPS challenge measured after 24 hrs; type: functional
Method in brief: (§4)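 Medium from RAW 264.7 macrophages (2 × 10⁵ cells/well, adhered overnight) pretreated 1 h at 37 °C with drug or 0.5% DMSO vehicle and then given 1 µg/mL LPS (E. coli 0111:B4) for 24 h. Supernatant stored at -70 °C, and TNF-α quantified by ELISA kit per manufacturer. Mean ± SEM, n = 3.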

[9] = test system: SiHa; assay: Cytotoxicity against human SiHa cells by MTT assay; type: functional; conditions: for EC50: Homo sapiens, SiHa, read-out: ED50 (the source's name); method in brief: as §3
[10] = Cytotoxicity against mouse 212 cells by MTT assay; type: functional; conditions: read-out: ED50 (the source's name)
Method in brief: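 Ha-ras-inducible NIH/3T3-derived 212 cells maintained in MEM alpha with 10% FBS and antibiotics, with 10 mM HEPES pH 7.3 added for the assay. Seeded at (1-3) × 10³ cells/well, allowed 6 h to attach, then exposed to drug 6 days at 37 °C. MTT pulse 4 h, SDS/HCl lysis, absorbance at 550 nm. Cell death expressed as percent MTT inhibition.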

[11] = test system: RAW264.7; assay: Antiinflammatory activity in LPS-stimulated mouse RAW264.7 cells assessed as effect on NO production at 0.3 uM pretreated 1 hr before LPS challenge measured after 24 hrs; type: functional; method in brief: as §1
[12] = test system: RAW264.7; assay: Antiinflammatory activity in LPS-stimulated mouse RAW264.7 cells assessed as effect on TNFalpha formation at 0.3 uM pretreated 1 hr before LPS challenge measured after 24 hrs; type: functional; method in brief: as §4
[13] = test system: RAW264.7; assay: Antiinflammatory activity in LPS-stimulated mouse RAW264.7 cells assessed as effect on TNFalpha formation at 30 uM pretreated 1 hr before LPS challenge measured after 24 hrs; type: functional; method in brief: as §4
[14] = test system: HCT-116; assay: Cytotoxicity against human HCT116 cells by MTT assay; type: functional; conditions: read-out: ED50 (the source's name); method in brief: as §2
[15] = test system: HT-29; assay: Cytotoxicity against human HT-29 cells by MTT assay; type: functional; conditions: read-out: ED50 (the source's name); method in brief: as §2
[16] = test system: RAW264.7; assay: Antiinflammatory activity in LPS-stimulated mouse RAW264.7 cells assessed as effect on NO production at 30 uM pretreated 1 hr before LPS challenge measured after 24 hrs; type: functional; method in brief: as §1
[17] = test system: RAW264.7; assay: Antiinflammatory activity in LPS-stimulated mouse RAW264.7 cells assessed as effect on NO production at 10 uM pretreated 1 hr before LPS challenge measured after 24 hrs; type: functional; method in brief: as §1
[18] = test system: RAW264.7; assay: Antiinflammatory activity in LPS-stimulated mouse RAW264.7 cells assessed as effect on NO production at 3 uM pretreated 1 hr before LPS challenge measured after 24 hrs; type: functional
Method in brief: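 RAW 264.7 cells at 2 × 10⁵ per well in DMEM/10% FBS, adhered overnight. Pretreated 1 h at 37 °C with drug or vehicle (DMSO fixed at 0.5% final), then LPS (E. coli 0111:B4) 1 µg/mL for 24 h. Medium nitrite measured by Griess reaction (10 min RT, A550) against NaNO2 standard curve; mean ± SEM, n = 3, compared with control.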

[19] = test system: RAW264.7; assay: Antiinflammatory activity in LPS-stimulated mouse RAW264.7 cells assessed as effect on TNFalpha formation pretreated 1 hr before LPS challenge measured after 24 hrs; type: functional, cell-based; method in brief: as §4

| Compound | EC50 [5] [µg/mL] | EC50 [6] [µg/mL] | EC50 [10] [µg/mL] | inhibition at 30 µM [13] [%] | EC50 [14] [µg/mL] | EC50 [15] [µg/mL] | further results |
| --- | --- | --- | --- | --- | --- | --- | --- |
| CC(=N)NCc1cccc(CN)c1 [1400W] | – | – | – | – | – | – | pIC50 [1]: 5.51 |
| COc1cc2c(OC)c3c(c(-c4ccc5c(c4)OCO5)c2cc1OC)C(=O)OC3 [JUSTICIDIN A] | 0.029 (≈ 0.0735 µM) | 0.02 (≈ 0.0507 µM) | 0.0227 (≈ 0.0576 µM) | – | – | – | EC50 [2]: 0.39 µg/mL (≈ 0.989 µM); EC50 [3]: 0.074 µg/mL (≈ 0.188 µM); EC50 [4]: 0.003 µg/mL (≈ 0.00761 µM); inhibition at 1 µM [7]: 19.8%; inhibition at 0.1 µM [8]: -6%; EC50 [9]: 0.0074 µg/mL (≈ 0.0188 µM); inhibition at 0.3 µM [11]: 20.3%; inhibition at 0.3 µM [12]: -158% |
| Cc1c2oc3c(C)ccc(C(=O)N[C@@H]4C(=O)N[C@H](C(C)C)C(=O)N5CCC[C@H]5C(=O)N(C)CC(=O)N(C)[C@@H](C(C)C)C(=O)O[C@@H]4C)c3nc-2c(C(=O)N[C@@H]2C(=O)N[C@H](C(C)C)C(=O)N3CCC[C@H]3C(=O)N(C)CC(=O)N(C)[C@@H](C(C)C)C(=O)O[C@@H]2C)c(N)c1=O [DACTINOMYCIN] (I: T[dV]P[Sar][NMeV] / II: T[dV]P[Sar][NMeV]; ester I:1-I:C, II:1-II:C; linker I:N-II:N via Actinocin(1to9)) | – | – | – | – | – | – | EC50 [4]: 0.0019 µg/mL (≈ 0.00151 µM); ED50 [9]: 8.1 ×10⁻⁴ ug/ml |
| COc1cc2c(O[C@@H]3OC[C@](O)(CO[C@@H]4OC[C@@H](O)[C@H](O)[C@H]4O)[C@H]3O[C@H]3OC[C@@H](O)[C@@H](O)[C@@H]3O)c3c(c(-c4ccc5c(c4)OCO5)c2cc1OC)C(=O)OC3 | – | – | – | 18.7 | – | – | – |
| O=c1[nH]cc(F)c(=O)[nH]1 [FLUOROURACIL] | 0.0715 (≈ 0.55 µM) | 0.033 (≈ 0.254 µM) | – | – | 0.48 (≈ 3.69 µM) | 0.074 (≈ 0.569 µM) | – |
| COc1cc2c(O[C@@H]3OC[C@](O)(CO[C@@H]4OC[C@@H](O)[C@H](O)[C@H]4O)[C@H]3O[C@H]3OC[C@@H](O)[C@@H](O[C@@H]4OC[C@](O)(CO)[C@H]4O)[C@@H]3O)c3c(c(-c4ccc5c(c4)OCO5)c2cc1OC)C(=O)OC3 | – | – | – | -26 | – | – | – |
| COc1cc2c(O)c3c(c(-c4ccc5c(c4)OCO5)c2cc1OC)C(=O)OC3 [DIPHYLLIN] | 3.6 (≈ 9.46 µM) | 0.4 (≈ 1.05 µM) | 2.7 (≈ 7.1 µM) | -22.2 | 0.8 (≈ 2.1 µM) | 2.5 (≈ 6.57 µM) | inhibition at 30 µM [16]: -0.5%; inhibition at 10 µM [17]: -28.4% |
| COc1cc2c(O[C@@H]3OC[C@](O)(CO)[C@H]3O[C@H]3OC[C@@H](O)[C@@H](O)[C@@H]3O)c3c(c(-c4ccc5c(c4)OCO5)c2cc1OC)C(=O)OC3 | 3.1 (≈ 4.81 µM) | 3.9 (≈ 6.05 µM) | 3.1 (≈ 4.81 µM) | – | – | 6.7 (≈ 10.4 µM) | – |
| COc1cc2c(O[C@@H]3OC[C@](O)(CO)[C@H]3O)c3c(c(-c4ccc5c(c4)OCO5)c2cc1OC)C(=O)OC3 [TUBERCULATIN] | 0.014 (≈ 0.0273 µM) | 0.04 (≈ 0.0781 µM) | – | – | 0.28 (≈ 0.546 µM) | 0.29 (≈ 0.566 µM) | EC50 [2]: 0.97 µg/mL (≈ 1.89 µM); EC50 [3]: 0.09 µg/mL (≈ 0.176 µM); EC50 [9]: 0.12 µg/mL (≈ 0.234 µM); inhibition at 3 µM [18]: 16.9% |
| C[C@@H]1C[C@H]2[C@@H]3CCC4=CC(=O)C=C[C@]4(C)[C@@]3(F)[C@@H](O)C[C@]2(C)[C@@]1(O)C(=O)CO [DEXAMETHASONE] | – | – | – | – | – | – | pIC50 [19]: 6.15 |
